Results on 14 molecules are retold here after ChEMBL document CHEMBL4673290, “Diazaspirononane Nonsaccharide Inhibitors of O-GlcNAcase (OGA) for the Treatment of Neurodegenerative Disorders” (J Med Chem, 2020).

The structures appear in SMILES notation. Bounds are passed on as bounds.

In one data set the target is Protein O-GlcNAcase (Homo sapiens, UniProt O60502). The data set can be described thus: Inhibition of OGA in HEK293 cells induced with human Tau […] mutant assessed as increase in O-GlcNAcylated protein levels measured after 6 hrs by Hoechst 33342 dye based fluorescence analysis. It counts as cell-based.
Sequence of Protein O-GlcNAcase (O60502 whole entry, looked up, change not shown): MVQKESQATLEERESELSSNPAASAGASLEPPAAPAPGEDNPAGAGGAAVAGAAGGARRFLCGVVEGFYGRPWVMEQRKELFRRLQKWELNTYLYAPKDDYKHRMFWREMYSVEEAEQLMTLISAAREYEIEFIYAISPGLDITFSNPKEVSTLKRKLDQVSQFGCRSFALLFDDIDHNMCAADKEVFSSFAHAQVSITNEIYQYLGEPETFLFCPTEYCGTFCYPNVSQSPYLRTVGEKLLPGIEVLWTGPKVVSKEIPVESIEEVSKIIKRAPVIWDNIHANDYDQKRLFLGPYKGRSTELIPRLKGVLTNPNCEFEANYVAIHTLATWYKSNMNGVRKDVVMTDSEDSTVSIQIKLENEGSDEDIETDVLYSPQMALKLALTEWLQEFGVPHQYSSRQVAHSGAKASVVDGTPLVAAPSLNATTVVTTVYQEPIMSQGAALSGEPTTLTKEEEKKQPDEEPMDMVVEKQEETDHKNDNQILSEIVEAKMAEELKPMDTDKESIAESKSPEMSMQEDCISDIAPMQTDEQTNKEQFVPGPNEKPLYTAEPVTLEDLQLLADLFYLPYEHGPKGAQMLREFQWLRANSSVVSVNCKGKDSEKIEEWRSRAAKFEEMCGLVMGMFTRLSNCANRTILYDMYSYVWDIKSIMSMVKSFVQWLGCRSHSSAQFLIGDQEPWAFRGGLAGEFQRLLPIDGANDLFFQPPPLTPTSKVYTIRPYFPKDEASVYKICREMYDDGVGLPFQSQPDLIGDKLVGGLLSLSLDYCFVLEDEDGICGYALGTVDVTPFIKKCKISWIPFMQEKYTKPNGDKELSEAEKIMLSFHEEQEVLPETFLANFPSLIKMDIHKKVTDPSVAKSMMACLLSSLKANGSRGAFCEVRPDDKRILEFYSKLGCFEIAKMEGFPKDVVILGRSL
Conditions: not given
The essentials:
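Janssen HEK293 line inducible for P301L human Tau 2N4R, seeded two days before at 4000 cells/well in low-glucose assay medium. Compound exposure 6 h with 0.2% DMSO. Cells fixed with 4% PFA, permeabilized, then stained with CTD110.6 anti-O-GlcNAc (1/1000, 4 °C overnight) and a fluorescent secondary. Readout was 488 nm intensity over nine fields; Hoechst nuclei counted. Thiamet-G 200 μM defined maximum. IC50 by nonlinear regression.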
As to `CC(=O)Nc1ncc(CN2CCC3(CCN(c4cc(C)nc(C(F)(F)F)c4)C3)C2)s1` (racemic), the IC50 – broadly, the concentration needed to halve the response being measured – is 380 nM.
With `CC(=O)Nc1ncc(CN2CC[C@]3(C[C@H](Oc4cc(C)nc(C)c4)CO3)C2)s1` (racemic), the IC50 stood at 537 nM.
Turning to `CC(=O)Nc1ncc(CN2CCC3(CC(c4cc(C)nc(C)c4)C3)C2)s1` (racemic), the 50% inhibitory concentration (IC50) was found to be 182 nM.
Consider `CC(=O)Nc1ncc(CN2CCC3(CCN(c4cc(C)n5ccnc5n4)C3)C2)s1` (racemic), for which the IC50 turned out to be 437 nM.
For the molecule `Cc1cc(N2CCC3(CCNC3)C2)n2ncnc2n1` (racemic), the 50% inhibitory concentration (IC50) is more than 10000 nM.
For `COc1cc(N2CCC3(CCN(Cc4cnc(NC(C)=O)s4)C3)C2)cc(C)n1` (racemic), the IC50 came out at 56 nM.
As to `CC(=O)Nc1ncc(CN2CCC3(CCN(c4cc(C)cc(C)n4)C3)C2)s1` (racemic), the half-maximal inhibitory concentration (IC50) amounted to 46 nM.
For `Cc1cc(N2CCC3(CCN(Cc4ccc5nccnc5c4)C3)C2)n2ncnc2n1` (racemic), the IC50 was more than 10000 nM.
For `CC(=O)Nc1ncc(CN2CCC3(CCN(c4cc(C)nc5ccccc45)C3)C2)s1` (single isomer, unassigned; (+)), the IC50 came to 17 nM.
As for `CC(=O)Nc1ncc(CN2CCC3(CCN(c4cc(C)nc5ccccc45)C3)C2)s1` (single isomer, unassigned; (-)), the IC50 is 263 nM.

Tested on in another data set: not listed separately
The data set can be described thus: in vitro. The following applies: mouse, liver microsomes, CLH. A general note: Liver microsomes are vesicles of endoplasmic reticulum, rich in cytochrome P450 enzymes.
Turning to `CC(=O)Nc1ncc(CN2CCC3(CCN(c4cc(C)nc(C(F)(F)F)c4)C3)C2)s1` (racemic), the microsomal CLint (as a rule, the rate of metabolic loss divided by the concentration) at 1 h, 1 µM amounted to 55 µL/min/mg.
For the molecule `CC(=O)Nc1ncc(CN2CCC3(CCN(c4cc(C)n5ccnc5n4)C3)C2)s1` (racemic), the microsomal CLint at 1 h, 1 µM was 16 µL/min/mg.
Molecule `COc1cc(N2CCC3(CCN(Cc4cnc(NC(C)=O)s4)C3)C2)cc(C)n1` (racemic) returned an intrinsic clearance (microsomal CLint) at 1 h, 1 µM of 12 µL/min/mg. The microsomal CLint at 1 h, 1 µM values of the last two molecules are within 1.5-fold of each other.
With `CC(=O)Nc1ncc(CN2CCC3(CCN(c4cc(C)cc(C)n4)C3)C2)s1` (racemic), the microsomal CLint at 1 h, 1 µM worked out at 264 µL/min/mg.
For the molecule `CC(=O)Nc1ncc(CN2CCC3(CCN(c4cc(C)nc5ccccc45)C3)C2)s1` (single isomer, unassigned; (+)), the intrinsic clearance (microsomal CLint) at 1 h, 1 µM was determined as 15 µL/min/mg.

Tested on in the next data set: not listed separately
The data set can be described thus: Inhibition of human recombinant full-length OGA transcript variant 1 expressed in HEK293T cells using FM-GlcNAc as substrate preincubated for 60 mins followed by addition of substrate and measured after 6 hrs by fluorescence assay.
Conditions: not given
In outline:
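Full-length human OGA, 2 nM, preincubated with compound for 60 min at room temperature. FM-GlcNAc substrate at 100 μM final, in 200 mM citrate/phosphate pH 7.2 with 0.005% Tween-20 and ≤1% DMSO. Run 6 h at room temperature, stopped with 500 mM carbonate pH 11.0. Fluorescence read at 485/538 nm. IC50 and Hill coefficient from least-squares fit, normalised to no-inhibitor and saturating reference controls.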
With `CC(=O)Nc1ncc(CN2CC[C@]3(C2)C[C@@H](Oc2cc(C)nc(C)c2)C3)s1`, the 50% inhibitory concentration (IC50) was 550 nM.
Take `CC(=O)Nc1ncc(CN2CC[C@]3(C2)C[C@H](Oc2cc(C)nc(C)c2)C3)s1`: the 50% inhibitory concentration (IC50) came to 1000 nM.
Consider `CC(=O)Nc1ncc(CN2CCC3(CCN(c4cc(C)nc(C(F)(F)F)c4)C3)C2)s1` (racemic), for which the 50% inhibitory concentration (IC50) came out at 19 nM.
The same measure, in the same setting: for `CC(=O)Nc1ncc(CN2CCC3(CC(COc4cc(C)nc(C)c4)C3)C2)s1` (racemic) the value was 316 nM.
In the case of `CC(=O)Nc1ncc(CN2CC[C@]3(C[C@H](Oc4cc(C)nc(C)c4)CO3)C2)s1` (racemic), the IC50 was found to be 30 nM.
In the case of `CC(=O)Nc1ncc(CN2CCC3(CC(c4cc(C)nc(C)c4)C3)C2)s1` (racemic), the concentration for half-maximal inhibition (IC50) worked out at 36 nM.
Turning to `CC(=O)Nc1ncc(CN2CCC3(CCN(c4cc(C)n5ccnc5n4)C3)C2)s1` (racemic), the IC50 came out at 1 nM.
Turning to `Cc1cc(N2CCC3(CCNC3)C2)n2ncnc2n1` (racemic), the 50% inhibitory concentration (IC50) came out at 3240 nM.
Turning to `COc1cc(N2CCC3(CCN(Cc4cnc(NC(C)=O)s4)C3)C2)cc(C)n1` (racemic), the 50% inhibitory concentration (IC50) came to 6 nM.
In the case of `CC(=O)Nc1ncc(CN2CCC3(CCN(c4cc(C)cc(C)n4)C3)C2)s1` (racemic), the IC50 is 4 nM.
In the case of `Cc1cc(N2CCC3(CCN(Cc4ccc5nccnc5c4)C3)C2)n2ncnc2n1` (racemic), the IC50 was determined as 74 nM.
For the molecule `CC(=O)Nc1ncc(CN2CC[C@]3(C[C@@H](Oc4cc(C)nc(C)c4)CO3)C2)s1` (racemic), the 50% inhibitory concentration (IC50) is 209 nM.
As for `CC(=O)Nc1ncc(CN2CCC3(CCN(c4cc(C)nc5ccccc45)C3)C2)s1` (single isomer, unassigned; (+)), the 50% inhibitory concentration (IC50) amounted to 5 nM.
Consider `CC(=O)Nc1ncc(CN2CCC3(CCN(c4cc(C)nc5ccccc45)C3)C2)s1` (single isomer, unassigned; (-)), for which the IC50 is 25 nM.

Tested on in a further data set: not listed separately
The data set can be described thus: Oral bioavailability in male CD1 mouse at 30 mg/kg, compound dissolved in water measured after 24 hrs by LC-MS/MS analysis. It counts as ADME, organism-based. The following applies: in vivo. In outline: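 Male CD1 mice, three per arm: 1 mg/kg iv in 0.9% saline and 30 mg/kg po as a solution in water adjusted to about pH 4. Serial blood to 24 h. Plasma levels measured by LC-MS/MS after acetonitrile precipitation. Bioavailability derived from iv and po exposure.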
For `CC(=O)Nc1ncc(CN2CCC3(CCN(c4cc(C)nc5ccccc45)C3)C2)s1` (single isomer, unassigned; (+)), the bioavailability – broadly, the share of a dose that reaches the circulation, judged against a reference dose that is usually intravenous – was 23.1%.

Tested on in a further data set: not listed separately
Kind of data set: Clearance in male CD1 mouse at 1 mg/kg, iv compound dissolved in saline measured after 24 hrs by LC-MS/MS analysis. In kind it is ADME, organism-based. The following applies: in vivo. In outline:
(§1)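 Single 1 mg/kg iv dose in 0.9% saline to three male CD1 mice. Blood sampled at 0.117, 0.333, 1, 2, 4, 7 and 24 h. Plasma prepared by acetonitrile protein precipitation and analysed by qualified LC-MS/MS.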
As to `CC(=O)Nc1ncc(CN2CCC3(CCN(c4cc(C)nc5ccccc45)C3)C2)s1` (single isomer, unassigned; (+)), the clearance – broadly, the volume of plasma or blood freed of the substance per unit of time – worked out at 55.8 mL/min/kg.

Tested on in a further data set: not listed separately
The data set can be described thus: Volume of distribution at steady state in male CD1 mouse at 1 mg/kg, iv compound dissolved in saline measured after 24 hrs by LC-MS/MS analysis. In kind it is ADME, organism-based. The following applies: in vivo, read-out: Vdss. In outline: as §1
On to `CC(=O)Nc1ncc(CN2CCC3(CCN(c4cc(C)nc5ccccc45)C3)C2)s1` (single isomer, unassigned; (+)), for which the Vd is 17.8 L/kg.

Tested on in the next data set: not listed separately
The data set can be described thus: AUC (0 to last) in male CD1 mouse at 30 mg/kg, po compound dissolved in water measured after 24 hrs by LC-MS/MS analysis. In kind it is ADME, organism-based. The following applies: in vivo. Also noted: route oral, time 24 hrs, dose 30 mg/kg. In outline:
(§2)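 Three male CD1 mice per arm; oral solution in water adjusted to about pH 4. Blood taken at 0.5, 1, 2, 4, 7 and 24 h. Plasma protein-precipitated with acetonitrile and the supernatant quantified by qualified LC-MS/MS.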
On to `CC(=O)Nc1ncc(CN2CCC3(CCN(c4cc(C)nc5ccccc45)C3)C2)s1` (single isomer, unassigned; (+)), for which the AUC(0-t) – broadly, exposure summed from dosing to a finite time, without extrapolation to infinity – at 24 h turned out to be 1940 ng·h/mL.

Tested on in another data set: not listed separately
Kind of data set: Cmax in male CD1 mouse at 30 mg/kg, po compound dissolved in water measured after 24 hrs by LC-MS/MS analysis. It counts as ADME, organism-based. Also on record: route oral, dose 30 mg/kg, time 24 hrs. The following applies: in vivo. The essentials: as §2
For the molecule `CC(=O)Nc1ncc(CN2CCC3(CCN(c4cc(C)nc5ccccc45)C3)C2)s1` (single isomer, unassigned; (+)), the highest level (Cmax) was 331 ng/mL.

Tested on in a further data set: not listed separately
Kind of data set: in vitro. The following applies: human, liver microsomes, CLH.
In turn, `CC(=O)Nc1ncc(CN2CCC3(CCN(c4cc(C)nc(C(F)(F)F)c4)C3)C2)s1` (racemic) gave a microsomal CLint at 1 h, 1 µM of 46 µL/min/mg.
As to `CC(=O)Nc1ncc(CN2CCC3(CCN(c4cc(C)n5ccnc5n4)C3)C2)s1` (racemic), the intrinsic clearance (microsomal CLint) at 1 h, 1 µM was less than 8 µL/min/mg.
`COc1cc(N2CCC3(CCN(Cc4cnc(NC(C)=O)s4)C3)C2)cc(C)n1` (racemic) displayed a microsomal CLint at 1 h, 1 µM of less than 8 µL/min/mg.
Turning to `CC(=O)Nc1ncc(CN2CCC3(CCN(c4cc(C)cc(C)n4)C3)C2)s1` (racemic), the intrinsic metabolic clearance (microsomal CLint) at 1 h, 1 µM stood at 101 µL/min/mg.
Still for that read-out and setting: for `CC(=O)Nc1ncc(CN2CCC3(CCN(c4cc(C)nc5ccccc45)C3)C2)s1` (single isomer, unassigned; (+)) the value was less than 8 µL/min/mg.

The next data set concerns P-gp (MDR1). Kind of data set: Efflux ratio of apparent permeability across basolateral to apical over apical to basolateral side in MDCK2-MDR1 cells at 5 uM measured after 120 mins in absence of P-gp inhibitor GF120918 by LC-MS/MS analysis. The following applies: dog, MDCK-MDR1.
Regarding `CC(=O)Nc1ncc(CN2CCC3(CCN(c4cc(C)nc(C(F)(F)F)c4)C3)C2)s1` (racemic), the efflux ratio (in general, a quotient of directional permeabilities that is used to spot active efflux) at 2 h, 5 µM is 32.2.
Still for that read-out and setting: with `CC(=O)Nc1ncc(CN2CCC3(CCN(c4cc(C)n5ccnc5n4)C3)C2)s1` (racemic) the figure was 1.2; with `COc1cc(N2CCC3(CCN(Cc4cnc(NC(C)=O)s4)C3)C2)cc(C)n1` (racemic), 27.7; with `CC(=O)Nc1ncc(CN2CCC3(CCN(c4cc(C)cc(C)n4)C3)C2)s1` (racemic), 24.8.
